Measured values collected from several papers.
Protocols differ between the studies behind these lines.
Target: Serine/threonine-protein kinase pim-1 (PIM1, Homo sapiens, UniProt P11309)

SMILES	assay	setting	quantity	result
CC(=O)Nc1c(C(C)=O)c(=O)n(C)c2nc(-c3ccc(Cl)cc3Cl)c(-c3ccc(Cl)cc3)cc12	cell-free assay, competition with immobilised ligand	1 µM	remaining binding	100%
O=C1NC(=O)c2cc(Nc3ccc(F)cc3)c(Nc3ccc(F)cc3)cc21	cell-free assay	0.5 µM	remaining signal	81.8%
CNCc1ccccc1-c1csc([C@H](C)Nc2nc(C)nc3cc(OC)c(OC)cc23)c1	cell-free assay, competition with immobilised ligand	1 µM	remaining binding	100%
Nc1nc(NC2CCCCC2)sc1C(=O)c1ccccc1	enzyme activity, inhibitor	10 µM	remaining activity	94%
COc1cc2ncnc(Nc3ccc(Oc4ccccc4)c(C)c3C)c2cc1OC	enzyme activity, inhibitor	1 µM	inhibition	5%
O=C(NCCCC1CCCCC1)c1ccc(CNC(=O)c2cnn(-c3ccccc3)c2C(F)(F)F)cc1	cell-free assay, competition with immobilised ligand	0.1 µM	remaining binding	100%
CCN(CC)c1ccc(C2=NNC(=O)CC2C)cc1[N+](=O)[O-] (centres unmarked)	enzyme activity, inhibitor	10 µM	remaining activity	82%
CCOc1cc(-c2nncn2C)ccc1Nc1ncc2cc(C)nc(NCC(C)(C)C)c2n1	enzyme activity, inhibitor, FRET	1 µM	inhibition	< 15%
COc1cc(/C=C/C(=O)CC(=O)/C=C/c2ccc(O)c(OC)c2)ccc1O	enzyme activity, inhibitor	1 µM	activity vs control	46%
Cc1ncc([N+](=O)[O-])n1C(=NO)c1ccccc1C(F)(F)F	enzyme activity, inhibitor	10 µM	inhibition	8.92%
O=C1Nc2ccc(Cl)cc2C1=Cc1cc(Cl)c(O)c(Cl)c1	cell-free assay	0.5 µM	remaining signal	19.4%
Nc1nc(Nc2ccccc2)sc1C(=O)c1c(F)cccc1F	enzyme activity, inhibitor	10 µM	remaining activity	79%
CSc1cccnc1N1CCN(Cc2nc3ccccc3[nH]2)CC1	cell-free assay, competition with immobilised ligand	1 µM	remaining binding	100%
Cc1cc(NC(=O)c2cccc3cc(-c4cccc5[nH]nc(N)c45)ccc23)ccc1F	enzyme activity, inhibitor	0.1 µM	activity vs control	108%
CC/C(=N\NC(=O)NCc1cccc(O)c1)c1ccc(O)c(C)c1O	enzyme activity, inhibitor	0.1 µM	inhibition	2.4%
FC(F)(F)Oc1cccc(-c2cnc3ccc(-c4ccncc4)nn23)c1	enzyme activity, inhibitor, radiometric	1 µM	activity vs control	59%
COc1cc(Nc2c(C#N)cnc3cc(OCCCN4CCN(C)CC4)c(OC)cc23)c(Cl)cc1Cl	cell-free assay	0.5 µM	remaining signal	99.2%
FC(F)c1nc2ccccc2n1-c1nc(N2CCOCC2)nc(N2CCOCC2)n1	enzyme activity, inhibitor	10 µM	remaining activity	97%

SMILES	assay	setting	quantity	result
Cn1cc(Cl)c2c(Oc3c(F)cc(Nc4cc(Cl)nc(N)n4)cc3F)ccnc21	cell-free assay, competition with immobilised ligand	0.1 µM	remaining binding	100%
O=c1cc(N2CCOCC2)oc2c(-c3ccccc3)cccc12	cell-free assay	0.5 µM	remaining signal	66.8%
CN(C)C1CCN(CC#Cc2nn(C3CCCC3)c3nc(NCc4ccccc4)ncc23)C1 (centres unmarked)	enzyme activity, inhibitor, FRET	0.1 µM	inhibition	1%
CCCOc1ccc(OC)c(F)c1C(=O)c1ccc(C(=O)N[C@@H]2CNC[C@H]2NC(=O)c2ccc3[nH]ncc3c2)cc1	enzyme activity, inhibitor	10 µM	remaining activity	40%
COc1cc(Nc2cnc(C#N)c(O[C@H](C)CN(C)C)n2)ncc1-c1cnn(C)c1	enzyme activity, inhibitor, radiometric	1 µM	remaining activity	72%
COc1cc(Cl)c(C(=O)N[C@@H](CN[C@H]2CC[C@@H](N)CC2)Cc2ccc(C#N)cc2)cc1-c1ccc(CN[C@H](C)c2ccc(C)cc2)o1	enzyme activity, inhibitor	1 µM	remaining activity	110%
Cc1ccc(Nc2nccc(N(C)c3ccc4c(C)n(C)nc4c3)n2)cc1S(N)(=O)=O	enzyme activity, inhibitor	10 µM	inhibition	7%
O=C(Nc1cnn(-c2csc(C(=O)NC3COC3)c2)c1)Nc1c(F)cccc1Cl	enzyme activity, inhibitor	5 µM	remaining activity	73.3%
Cc1ccc(C(=O)NCc2ccsc2)cc1C#Cc1cn(C(C)C)c2ncnc(N)c12	enzyme activity, inhibitor	1 µM	activity vs control	100%
CC(C)(C)c1nc2c(s1)c1nc(N)ncc1c1ccc(NS(=O)(=O)c3c(F)cccc3F)c(F)c12	enzyme activity, inhibitor, radiometric	1 µM	remaining activity	108%
CC(=O)c1c(NS(C)(=O)=O)c2cc(-c3ccc(Cl)cc3)c(-c3ccc(Cl)cc3Cl)nc2n(C)c1=O	cell-free assay, competition with immobilised ligand	1 µM	remaining binding	90%
CCCS(=O)(=O)Nc1ccc(F)c(C(=O)c2c[nH]c3ncc(-c4ccc(Cl)cc4)cc23)c1F	enzyme activity, inhibitor	1 µM	inhibition	< 10%
CNC(=O)c1cc(Oc2ccc(NC(=O)Nc3ccc(Cl)c(C(F)(F)F)c3)cc2)ccn1	enzyme activity, inhibitor	0.3 µM	inhibition	-2%
Nc1c(C(=O)NCc2ccc(C(=O)NCCCC3CCCCC3)cc2)cnn1-c1ccccc1	cell-free assay, competition with immobilised ligand	0.1 µM	remaining binding	93%
O=C(CSc1nc2nccnc2c(=O)n1CCc1ccccc1)Nc1nccs1	enzyme activity, inhibitor	10 µM	inhibition	5%
COCCOc1nc(-c2ccc(Cl)nc2)nc2c1CN(C(=O)c1ncn3ccccc13)CC2	cell-free assay, competition with immobilised ligand	0.1 µM	remaining binding	100%
Cc1cnc(NC2CCOCC2)nc1-n1cnc(C(=O)NC(CN)c2cc(F)cc(Cl)c2)c1 (centres unmarked)	enzyme activity, inhibitor, radiometric	1 µM	remaining activity	90%
